Assay results as given in ChEMBL document CHEMBL5252510, “A Novel Potent Oral Series of VEGFR2 Inhibitors Abrogate Tumor Growth by Inhibiting Angiogenesis” (J Med Chem, 2016).
The source made the active and inactive calls. The rule behind the calls is not given here.

Key:
Mus musculus = test: Anti-angiogenesis activity in FVB mouse model assessed as inhibition of VEGF-induced tissue weight at 50 mg/kg, po qd treated for 4 to 6 hrs prior to chamber implantation and continuing for 4 days measured after 24 hrs post last dose; type: functional, organism-based; conditions: time 5.0 day
Method in brief: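 Chamber model in female FVB mice: VEGF (2 μg/mL) agar/heparin chambers s.c. in flank, oral dosing once daily starting 4-6 h before implantation and continuing 4 days; vascularized tissue harvested and weighed 24 h after final dose; 6 mice per group.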

[1] = Antitumor activity against rat BN472 cell implanted in Brown-Norway rat assessed as tumor growth inhibition by measuring T/C ratio at 30 mg/kg, po qd measured upto 14 days; type: functional; conditions: time <= 14 day
Method in brief: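 Female Brown-Norway rats (160–180 g) received 3 mm³ BN472 tumor fragments in the mammary fat pad. Randomized at about 200 mm² tumor, 2–3 weeks after transplant, into groups of 7–8. Oral daily dosing in PEG300 vehicle for 14 days. Tumor growth curves were compared with vehicle. Experiment run twice.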

[2] = biological target: Hepatocyte growth factor receptor (Homo sapiens) (UniProt P08581); test: Inhibition of human recombinant GST-fused c-MET expressed in baculovirus expression system using poly-Glu-Tyr (4:1) as substrate measured after 10 mins in presence of gamma-[33P]-ATP by scintillation counting analysis
Method in brief: (§1)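 GST-fused kinase domains were expressed in baculovirus and purified on glutathione-Sepharose. 10 min at ambient temperature, stopped with EDTA. Filter binding and scintillation counting. IC50 by linear regression of percent inhibition.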

[3] = biological target: Cyclin-dependent kinase 1 (Homo sapiens) (UniProt P06493); test: Inhibition of human recombinant GST-fused CDK1 expressed in baculovirus expression system using poly-Glu-Tyr (4:1) as substrate measured after 10 mins in presence of gamma-[33P]-ATP by scintillation counting analysis; method in brief: as §1
[4] = biological target: Fibroblast growth factor receptor 3 (Homo sapiens) (UniProt P22607); test: Inhibition of human recombinant GST-fused FGFR3 expressed in baculovirus expression system using poly-Glu-Tyr (4:1) as substrate measured after 10 mins in presence of gamma-[33P]-ATP by scintillation counting analysis; method in brief: as §1
BaF3 [5] = test: Antiproliferative activity against mouse BaF3 cells expressing Bcr-ABL assessed as cell growth inhibition measured after 72 hrs by Alamar Blue assay; conditions: BaF3, 72 h
BaF3 [6] = test: Antiproliferative activity against mouse BaF3 cells expressing ERBB2 V659E mutant assessed as cell growth inhibition measured after 72 hrs by Alamar Blue assay; conditions: BaF3, 72 h
BaF3 [7] = test: Antiproliferative activity against mouse BaF3 cells expressing Tel-FGFR3 assessed as cell growth inhibition measured after 72 hrs by Alamar Blue assay; conditions: BaF3, 72 h
BaF3 [8] = test: Antiproliferative activity against mouse BaF3 cells expressing FLT3-ITD assessed as cell growth inhibition measured after 72 hrs by Alamar Blue assay; conditions: BaF3, 72 h
BaF3 [9] = test: Antiproliferative activity against mouse BaF3 cells expressing Tel-IGF-1R assessed as cell growth inhibition measured after 72 hrs by Alamar Blue assay; conditions: BaF3, 72 h
BaF3 [10] = test: Antiproliferative activity against mouse BaF3 cells expressing KIT D816V mutant assessed as cell growth inhibition measured after 72 hrs by Alamar Blue assay; conditions: BaF3, 72 h
BaF3 [11] = test: Antiproliferative activity against mouse BaF3 cells expressing Trp-MET assessed as cell growth inhibition measured after 72 hrs by Alamar Blue assay; conditions: BaF3, 72 h
BaF3 [12] = test: Antiproliferative activity against mouse BaF3 cells expressing PTC3-RET assessed as cell growth inhibition measured after 72 hrs by Alamar Blue assay; conditions: BaF3, 72 h
BaF3 [13] = test: Antiproliferative activity against mouse BaF3 cells assessed as cell growth inhibition measured after 72 hrs by Alamar Blue assay; conditions: BaF3, 72 h
BaF3 [14] = test: Antiproliferative activity against mouse BaF3 cells expressing NPM-ALK assessed as cell growth inhibition measured after 72 hrs by Alamar Blue assay; conditions: BaF3, 72 h
[15] = biological target: Vascular endothelial growth factor receptor 2 (Mus musculus, UniProt P35918); test: Inhibition of mouse recombinant GST-fused VEGFR2 kinase domain expressed in baculovirus expression system using poly-Glu-Tyr (4:1) as substrate measured after 10 mins in presence of gamma-[33P]-ATP by scintillation counting analysis; method in brief: as §1
BaF3 [16] = test: Antiproliferative activity against mouse BaF3 cells expressing Tel-PDGFRbeta assessed as cell growth inhibition measured after 72 hrs by Alamar Blue assay; conditions: BaF3, 72 h
HUVEC [17] = test: Antiproliferative activity against VEGF-stimulated HUVEC cells assessed as cell growth inhibition measured after 24 hrs by BrdUrd incorporation based spectrophotometric analysis; conditions: Homo sapiens
HUVEC [18] = test: Antiproliferative activity against bFGF-stimulated HUVEC cells assessed as cell growth inhibition measured after 24 hrs by BrdUrd incorporation based spectrophotometric analysis; conditions: Homo sapiens
B16-BL6 [19] = test: Antitumor activity against mouse B16-BL6 cells implanted in C57BL/6jNpa mouse assessed as primary tumor growth inhibition by measuring T/C ratio at 100 mg/kg, po qd administered started on day 7 post implantation measured after 21 days; type: functional; conditions: time 7-21 day
Method in brief: (§2)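 Female C57BL/6JNpa mice, 50000 B16/BL6 cells intradermally in both ear pinnae; primary tumor area (mm²) imaged days 7, 14, 21; randomized day 7 into groups of 5-6, oral dosing in PEG200 or PEG300 vehicle daily (or every 2 days) for 14 days; day 21 cervical lymph nodes weighed, metastasis lysates assayed for TIE-2 by ELISA; T/C ratios.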

B16-BL6 [20] = test: Antitumor activity against mouse B16-BL6 cells implanted in C57BL/6jNpa mouse assessed as metastatic tumor growth inhibition by measuring T/C ratio at 100 mg/kg, po qd administered started on day 7 post implantation measured after 21 days relative to control; type: functional; conditions: time 7-21 day; method in brief: as §2
[21] = Antitumor activity against rat BN472 cell implanted in Brown-Norway rat assessed as tumor growth inhibition by measuring T/C ratio at 100 mg/kg, po qd measured upto 14 days; type: functional; conditions: time <= 14 day
Method in brief: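 Female Brown-Norway rats (160-180 g) given 3 mm³ BN472 tumor fragments in mammary fat pads; at about 200 mm², randomized into groups of 7-8 and dosed orally with compound or PEG300 vehicle over 14 days; tumor growth followed, T/C computed; significance by 2-way RM-ANOVA.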

Sequence of Vascular endothelial growth factor receptor 2 (P35918 whole entry, the tested form may be a part): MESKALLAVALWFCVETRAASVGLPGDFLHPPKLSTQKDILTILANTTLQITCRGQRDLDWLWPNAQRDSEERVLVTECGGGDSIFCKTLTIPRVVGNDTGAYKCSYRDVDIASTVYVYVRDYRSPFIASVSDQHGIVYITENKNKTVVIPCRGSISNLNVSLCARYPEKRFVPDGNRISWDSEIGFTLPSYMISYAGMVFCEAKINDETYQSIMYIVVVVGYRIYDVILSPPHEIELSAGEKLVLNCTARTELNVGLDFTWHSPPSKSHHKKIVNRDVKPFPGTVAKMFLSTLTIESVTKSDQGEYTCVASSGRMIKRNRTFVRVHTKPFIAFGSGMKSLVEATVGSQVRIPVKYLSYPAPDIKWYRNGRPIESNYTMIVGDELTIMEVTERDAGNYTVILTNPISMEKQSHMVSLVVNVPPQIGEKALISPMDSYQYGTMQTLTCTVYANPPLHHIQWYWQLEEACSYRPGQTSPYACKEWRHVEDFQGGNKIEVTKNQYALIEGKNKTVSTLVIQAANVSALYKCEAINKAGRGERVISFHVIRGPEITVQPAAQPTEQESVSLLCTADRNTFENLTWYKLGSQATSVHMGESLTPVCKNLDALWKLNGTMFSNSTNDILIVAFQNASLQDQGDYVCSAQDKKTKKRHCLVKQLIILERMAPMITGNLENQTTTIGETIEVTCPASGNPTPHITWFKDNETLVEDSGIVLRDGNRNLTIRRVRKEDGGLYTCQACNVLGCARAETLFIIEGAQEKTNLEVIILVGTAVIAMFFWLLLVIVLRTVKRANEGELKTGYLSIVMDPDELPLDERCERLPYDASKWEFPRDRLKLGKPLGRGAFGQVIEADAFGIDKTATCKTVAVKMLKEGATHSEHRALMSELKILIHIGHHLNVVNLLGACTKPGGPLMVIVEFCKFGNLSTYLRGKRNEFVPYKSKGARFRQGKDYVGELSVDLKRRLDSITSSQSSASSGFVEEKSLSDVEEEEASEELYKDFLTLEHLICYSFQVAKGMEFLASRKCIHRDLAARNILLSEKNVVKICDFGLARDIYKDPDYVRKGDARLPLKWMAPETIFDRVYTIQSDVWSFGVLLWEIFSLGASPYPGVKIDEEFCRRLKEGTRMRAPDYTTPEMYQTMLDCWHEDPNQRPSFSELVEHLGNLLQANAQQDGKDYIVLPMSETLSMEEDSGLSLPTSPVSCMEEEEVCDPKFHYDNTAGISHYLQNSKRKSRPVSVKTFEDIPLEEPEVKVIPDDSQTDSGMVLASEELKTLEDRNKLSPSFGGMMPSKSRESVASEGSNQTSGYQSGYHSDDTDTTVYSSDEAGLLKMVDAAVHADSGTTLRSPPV
Sequence of Hepatocyte growth factor receptor (Homo sapiens) (P08581 whole entry, the tested form may be a part): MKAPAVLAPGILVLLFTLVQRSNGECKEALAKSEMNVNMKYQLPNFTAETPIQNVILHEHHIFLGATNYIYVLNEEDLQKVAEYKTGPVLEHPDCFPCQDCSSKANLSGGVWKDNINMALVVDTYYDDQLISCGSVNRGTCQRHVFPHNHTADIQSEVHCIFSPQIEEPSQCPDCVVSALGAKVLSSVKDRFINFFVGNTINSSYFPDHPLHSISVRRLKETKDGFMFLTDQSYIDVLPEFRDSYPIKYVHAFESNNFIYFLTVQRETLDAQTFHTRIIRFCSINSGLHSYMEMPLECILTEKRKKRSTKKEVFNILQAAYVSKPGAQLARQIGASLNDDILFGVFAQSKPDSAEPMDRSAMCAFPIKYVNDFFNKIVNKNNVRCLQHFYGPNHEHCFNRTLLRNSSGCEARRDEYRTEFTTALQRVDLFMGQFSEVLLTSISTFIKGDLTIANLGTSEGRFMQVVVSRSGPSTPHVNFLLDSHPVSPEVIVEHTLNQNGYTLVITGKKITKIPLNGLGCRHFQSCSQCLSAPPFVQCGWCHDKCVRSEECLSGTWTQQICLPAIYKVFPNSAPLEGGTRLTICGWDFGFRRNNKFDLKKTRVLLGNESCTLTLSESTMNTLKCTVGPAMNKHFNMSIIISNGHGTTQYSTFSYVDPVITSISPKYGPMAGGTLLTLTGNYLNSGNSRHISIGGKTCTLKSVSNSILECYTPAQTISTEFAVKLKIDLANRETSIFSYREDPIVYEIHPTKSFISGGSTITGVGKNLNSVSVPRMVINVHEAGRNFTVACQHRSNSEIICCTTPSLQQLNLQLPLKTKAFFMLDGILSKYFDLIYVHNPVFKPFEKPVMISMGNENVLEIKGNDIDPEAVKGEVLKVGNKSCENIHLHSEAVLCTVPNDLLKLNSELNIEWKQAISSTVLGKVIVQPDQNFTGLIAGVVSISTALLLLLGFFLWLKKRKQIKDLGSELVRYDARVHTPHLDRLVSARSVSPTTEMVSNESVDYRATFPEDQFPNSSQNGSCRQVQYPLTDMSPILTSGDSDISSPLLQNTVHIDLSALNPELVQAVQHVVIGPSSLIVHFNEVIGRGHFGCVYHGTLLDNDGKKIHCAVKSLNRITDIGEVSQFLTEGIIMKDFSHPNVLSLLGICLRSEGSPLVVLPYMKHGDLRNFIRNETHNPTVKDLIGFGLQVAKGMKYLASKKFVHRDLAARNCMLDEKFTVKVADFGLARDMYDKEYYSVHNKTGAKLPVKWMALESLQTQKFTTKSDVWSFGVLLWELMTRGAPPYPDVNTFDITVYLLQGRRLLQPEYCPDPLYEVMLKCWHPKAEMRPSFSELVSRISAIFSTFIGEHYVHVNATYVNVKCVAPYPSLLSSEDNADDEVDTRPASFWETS
Sequence of Cyclin-dependent kinase 1 (Homo sapiens) (P06493 whole entry, looked up, the tested form may be a part): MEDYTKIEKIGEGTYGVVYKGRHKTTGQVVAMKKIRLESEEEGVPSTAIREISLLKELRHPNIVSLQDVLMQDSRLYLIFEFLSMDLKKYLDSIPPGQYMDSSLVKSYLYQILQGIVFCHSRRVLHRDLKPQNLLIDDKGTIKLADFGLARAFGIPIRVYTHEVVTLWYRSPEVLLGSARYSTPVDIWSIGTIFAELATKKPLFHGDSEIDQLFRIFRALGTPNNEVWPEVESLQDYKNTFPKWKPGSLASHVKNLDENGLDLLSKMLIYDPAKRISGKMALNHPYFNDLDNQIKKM
Sequence of Fibroblast growth factor receptor 3 (Homo sapiens) (P22607 23-806 limits assumed): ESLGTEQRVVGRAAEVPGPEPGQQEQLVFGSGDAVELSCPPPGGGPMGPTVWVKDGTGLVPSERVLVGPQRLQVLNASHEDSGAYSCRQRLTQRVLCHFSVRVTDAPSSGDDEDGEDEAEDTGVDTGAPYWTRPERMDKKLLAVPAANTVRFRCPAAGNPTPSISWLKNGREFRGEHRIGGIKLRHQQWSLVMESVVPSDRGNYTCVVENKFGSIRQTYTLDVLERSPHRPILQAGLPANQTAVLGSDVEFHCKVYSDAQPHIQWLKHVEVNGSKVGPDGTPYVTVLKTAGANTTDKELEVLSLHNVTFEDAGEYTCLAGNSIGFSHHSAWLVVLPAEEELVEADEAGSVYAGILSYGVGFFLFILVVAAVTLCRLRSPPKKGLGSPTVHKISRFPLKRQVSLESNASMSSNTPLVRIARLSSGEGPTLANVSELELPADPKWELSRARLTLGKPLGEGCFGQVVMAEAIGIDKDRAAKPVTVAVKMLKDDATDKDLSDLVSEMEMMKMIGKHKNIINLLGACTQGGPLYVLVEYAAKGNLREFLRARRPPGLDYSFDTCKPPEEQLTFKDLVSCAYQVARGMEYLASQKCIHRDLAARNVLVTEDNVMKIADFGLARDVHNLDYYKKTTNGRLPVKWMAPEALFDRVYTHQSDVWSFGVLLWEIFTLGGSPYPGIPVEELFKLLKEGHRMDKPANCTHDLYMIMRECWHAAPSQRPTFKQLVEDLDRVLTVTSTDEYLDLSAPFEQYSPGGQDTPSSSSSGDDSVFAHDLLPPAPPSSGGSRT

SMILES	Activity (Mus musculus)	IC50 (BaF3 [5])	IC50 (BaF3 [6])	IC50 (BaF3 [7])	IC50 (BaF3 [8])	IC50 (BaF3 [9])	IC50 (BaF3 [10])	IC50 (BaF3 [11])	IC50 (BaF3 [12])	IC50 (BaF3 [13])	IC50 (BaF3 [14])	other results
COc1cc2/c(=N/c3ccc(Br)cc3F)nc[nH]c2cc1OCC1CCN(C)CC1 [VANDETANIB]	Active	–	–	–	–	–	–	–	–	–	–	T/C [1]: 0.35
CNC(=O)c1cc(Oc2ccc(NC(=O)Nc3ccc(Cl)c(C(F)(F)F)c3)cc2)ccn1 [SORAFENIB]	–	5.82 µM	4.21 µM	2.46 µM	0.012 µM	3.68 µM	2.8 µM	7.4 µM	0.078 µM	> 10 µM	1.01 µM	inhibition [2]: Active; inhibition [3]: Active; inhibition [4]: Active
O=C(Nc1cccc(C(F)(F)F)c1)c1ccccc1NCc1ccncc1	–	> 5.5 µM	5.6 µM	> 5.5 µM	> 5.5 µM	8.4 µM	> 5.5 µM	> 5.5 µM	2.9 µM	> 10 µM	> 5.5 µM	IC50 [15]: 0.055 µM; IC50 (BaF3 [16]): 0.019 µM; IC50 (HUVEC [17]): 0.001 µM; IC50 (HUVEC [18]): > 3 µM; T/C (B16-BL6 [19]): 0.35; T/C (B16-BL6 [20]): 0.17; T/C [21]: 0.37
Cc1[nH]c(/C=C2\C(=O)Nc3ccccc32)c(C)c1CCC(=O)O	Active	–	–	–	–	–	–	–	–	–	–	–
